In general, IC50 refers to the concentration needed to halve the response being measured.

The text below walks through data of PMC2193344 (The Journal of Experimental Medicine, 2001).

Ends that are not written are not given here.

Assay [1] addresses T1, transporter associated with antigen processing (TAP) (Homo sapiens, UniProt Q03518+Q03519).
T1 sequence (Q03518 1-748): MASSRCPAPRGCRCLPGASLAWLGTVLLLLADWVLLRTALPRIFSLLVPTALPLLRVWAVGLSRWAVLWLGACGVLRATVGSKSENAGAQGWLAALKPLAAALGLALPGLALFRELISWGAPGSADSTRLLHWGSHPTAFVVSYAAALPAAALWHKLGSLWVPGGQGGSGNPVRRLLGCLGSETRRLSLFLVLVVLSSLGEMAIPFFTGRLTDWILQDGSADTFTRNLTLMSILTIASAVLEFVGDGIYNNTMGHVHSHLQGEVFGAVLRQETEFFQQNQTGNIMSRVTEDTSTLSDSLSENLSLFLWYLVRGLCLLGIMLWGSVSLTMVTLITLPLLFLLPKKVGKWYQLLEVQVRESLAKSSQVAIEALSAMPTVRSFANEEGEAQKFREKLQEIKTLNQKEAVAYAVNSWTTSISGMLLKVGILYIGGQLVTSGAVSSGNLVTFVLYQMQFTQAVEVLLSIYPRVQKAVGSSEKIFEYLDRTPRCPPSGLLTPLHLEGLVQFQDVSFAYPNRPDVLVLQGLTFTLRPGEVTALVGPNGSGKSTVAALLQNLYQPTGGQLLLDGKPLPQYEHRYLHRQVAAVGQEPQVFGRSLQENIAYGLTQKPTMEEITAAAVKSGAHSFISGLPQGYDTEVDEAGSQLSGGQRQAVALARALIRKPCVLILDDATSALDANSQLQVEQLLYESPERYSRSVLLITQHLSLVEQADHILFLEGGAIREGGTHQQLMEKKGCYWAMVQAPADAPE
T1 sequence (Q03519 1-686): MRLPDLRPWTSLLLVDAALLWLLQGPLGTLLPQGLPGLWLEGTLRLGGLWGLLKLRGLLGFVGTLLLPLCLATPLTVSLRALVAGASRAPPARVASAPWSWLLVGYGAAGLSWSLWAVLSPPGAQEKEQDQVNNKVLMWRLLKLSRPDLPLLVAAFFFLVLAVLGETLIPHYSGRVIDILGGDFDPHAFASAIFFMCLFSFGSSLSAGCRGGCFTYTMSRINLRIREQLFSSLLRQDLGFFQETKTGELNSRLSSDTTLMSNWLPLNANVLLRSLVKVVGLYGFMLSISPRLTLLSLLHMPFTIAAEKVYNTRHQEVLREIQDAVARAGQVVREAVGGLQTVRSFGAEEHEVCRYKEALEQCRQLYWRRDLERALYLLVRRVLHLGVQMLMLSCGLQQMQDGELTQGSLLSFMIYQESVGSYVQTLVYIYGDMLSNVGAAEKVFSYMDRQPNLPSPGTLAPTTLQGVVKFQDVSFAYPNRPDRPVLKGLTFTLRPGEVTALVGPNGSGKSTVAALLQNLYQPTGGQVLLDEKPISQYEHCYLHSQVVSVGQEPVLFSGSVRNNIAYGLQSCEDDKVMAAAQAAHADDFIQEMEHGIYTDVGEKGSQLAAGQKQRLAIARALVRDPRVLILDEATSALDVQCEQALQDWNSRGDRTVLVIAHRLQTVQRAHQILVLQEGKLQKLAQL
Description: Streptolysin O peptide transport assay. It counts as biochemical. In a few lines: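 TAP+ T1 TxB hybrid cells (10^6/sample; grown in RPMI 1640, 4 mM Hepes, 5% FCS, 3 mM l-glutamine) permeabilised with streptolysin O (15 U/ml) for 15 min on ice. Then 5 min at 37°C with 100 ng chloramine-T 125I-labelled reporter peptide, ATP (100 mM stock) and competitor peptide dilutions. TAP-negative T2 cells served as negative control. Duplicates; triplicates for T2 and uninhibited T1.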

The target in assay [2] is HLA-A*0201 molecules (Homo sapiens, UniProt P04439, D140Y/D185E/D98H/E176V/E277Q/G131W/G231S/I119V/I121R/I166T/I218V/L300P/L318F/N151K/N90K/P208A/P217A/Q86G/Q94H/R138H/R169H/T345S). In words: Class I peptide-binding affinity assay.

For the sequence RTLDKVLEV [RTLDKVLEV], the IC50 in assay [1] is 30 to 45 µM; in assay [2] it was 0.04 µM.
On to HPTLDKVLEV [HPTLDKVLEV], for which, in assay [1], the IC50 is 355 µM.
On the same count and under the same terms, the figure for PTLDKVLEV [PTLDKVLEV] is 175 µM.
Still for that read-out and setting: the result for KSADHPTLDKVLEV [KSADHPTLDKVLEV] reads 102 µM.
